The results in this text go back to ChEMBL document CHEMBL2390886, “Guaifenesin derivatives promote neurite outgrowth and protect diabetic mice from neuropathy” (J Med Chem, 2013).

Activity calls are given as the source filed them. The rule behind the calls is not given here.

For data set [1], the system named is DRG neuron. In words: Neuroprotective activity in Sprague-Dawley rat DRG neurons assessed as enhancement of neurite outgrowth at 0.01 to 1 uM after 24 hrs by confocal microscopic analysis. Type of data set: functional. In outline: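 DRG from adult male Sprague-Dawley rats dissociated; neurons cultured in defined Hams medium. Test agent incubated 24 h, then DIC images captured by confocal microscopy. Total neurite length per neuron measured morphometrically with a Weibel grid as crosspoints per cell, relative to control neurons of the same preparation. Mean ± SEM of 6 replicate cultures; one-way ANOVA with Tukey's post hoc test.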

Data set [2] has as its system DRG neuron. In words: Neuroprotective activity in Sprague-Dawley rat DRG neurons assessed as enhancement of neurite outgrowth up to 1 uM after 24 hrs by confocal microscopic analysis. Type of data set: functional. A digest of the protocol: (§1)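 Dissociated DRG neurons from adult male Sprague−Dawley rats cultured in defined medium with compound for 24 h. DIC images by confocal microscopy. Total neurite length per cell scored with Weibel-grid morphometry as intersects per cell, compared with control neurons of the same preparation. n = 6 replicate cultures; mean ± SEM; one-way ANOVA with Tukey's test.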

Data set [3] concerns Mus musculus. In words: Neuroprotective activity in streptozotocin-induced C57BL/6J mouse diabetic neuropathy model assessed as prevention of motor neuron conduction velocity slowing at 10 to 100 mg/kg/day, po administered 6 days per week for 4 weeks. Type of data set: functional, organism-based. A digest of the protocol:
(§2)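 Type 1 diabetes induced in fasted mice by ip STZ 90 mg/kg in sterile citrate buffer on 2 consecutive days, confirmed 4 days later and at study end by tail-prick blood glucose (reflectance meter). Compound or vehicle (water) by oral gavage 6 days/week from diabetes onset for 4 weeks. Body weight, glucose, and sciatic MNCV recorded. MNCV taken at 37 °C under isoflurane, stimulating at sciatic notch and Achilles tendon (5 V, 0.05 ms square wave), recording in ipsilateral paw interosseus muscles. n = 10−12/group; mean ± SEM; one-way ANOVA with Dunnett's test.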

A short description of data set [4]: Tmax in streptozotocin-induced C57BL/6J mouse diabetic neuropathy model at 10 mg/kg, po by LC-MS/MS analysis. Type of data set: ADME, organism-based. The arrangement: dose 10 mg/kg, route oral. Conditions: in vivo. In outline: (§3)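 Single oral dose […] given to control and STZ-diabetic mice; plasma analysed by LC−MS/MS. Samples vortexed 2 min, centrifuged, organic layer dried under N2 at room temperature and reconstituted in 0.2% TFA in MeOH/water 20:80. Standards 20–100 000 nM in water; internal standard response variable, not used for quantification.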

A short description of data set [5]: Cmax in C57BL/6J mouse at 10 mg/kg, po by LC-MS/MS analysis. Type of data set: ADME, organism-based. Also noted: dose 10 mg/kg, route oral. Conditions: in vivo. In outline: as §3
Data set [6] is described as follows: Tmax in C57BL/6J mouse at 10 mg/kg, po by LC-MS/MS analysis. Type of data set: ADME, organism-based. The arrangement: dose 10 mg/kg, route oral. Conditions: in vivo. In outline:
as §3

Data set [7] has as its system Mus musculus. In words: Toxicity in C57BL/6J mouse assessed as unusual behavior at 10 to 100 mg/kg/day, po administered 6 days per week for 4 weeks. Type of data set: organism-based. The arrangement: route oral. Conditions: in vivo.
Data set [8] has as its system Mus musculus. In words: Antidiabetic activity in streptozotocin-induced C57BL/6J mouse diabetic neuropathy model assessed as effect on hyperglycemia at 10 to 100 mg/kg/day, po administered 6 days per week for 4 weeks. Type of data set: functional, organism-based. In outline: as §2
Data set [9] has as its system Mus musculus. In words: Toxicity in C57BL/6J mouse assessed as change in body weight at 10 to 100 mg/kg/day, po administered 6 days per week for 4 weeks (reference value: 26.7 +/- 0.4 g). Also noted: route oral. Conditions: in vivo. Type of data set: organism-based.
The test system of data set [10] is Mus musculus. In words: Toxicity in C57BL/6J mouse sciatic nerve assessed as motor neuron conduction velocity at 10 to 100 mg/kg/day, po administered 6 days per week for 4 weeks (reference value: 35.6 +/- 1.1 m/s). Type of data set: organism-based. The arrangement: route oral. Conditions: in vivo.
Data set [11] deals with Mus musculus. In words: Antidiabetic activity in streptozotocin-induced C57BL/6J mouse diabetic neuropathy model assessed as effect on weight loss at 10 to 100 mg/kg/day, po administered 6 days per week for 4 weeks. Type of data set: functional, organism-based. A digest of the protocol: as §2
For data set [12], the system named is DRG neuron. In words: Neuroprotective activity in Sprague-Dawley rat DRG neurons assessed as enhancement of neurite outgrowth at >10 nM after 24 hrs by confocal microscopic analysis. Type of data set: functional. A digest of the protocol: as §1
A short description of data set [13]: AUC (0 to t) in C57BL/6J mouse at 10 mg/kg, po by LC-MS/MS analysis. Type of data set: ADME, organism-based. Also noted: dose 10 mg/kg, route oral. Conditions: plasma. In outline:
as §3

Data set [14] relates to DRG neuron. In words: Neuroprotective activity in Sprague-Dawley rat DRG neurons assessed as sprouting of neurites at 1 uM after 24 hrs by confocal microscopic analysis. Type of data set: functional. In outline: as §1
A short description of data set [15]: AUC (0 to t) in streptozotocin-induced C57BL/6J mouse diabetic neuropathy model at 10 mg/kg, po by LC-MS/MS analysis. Type of data set: ADME, organism-based. The arrangement: dose 10 mg/kg, route oral. Conditions: in vivo. A digest of the protocol: as §3
Data set [16] is described as follows: Cmax in streptozotocin-induced C57BL/6J mouse diabetic neuropathy model at 10 mg/kg, po by LC-MS/MS analysis. Type of data set: ADME, organism-based. Also noted: dose 10 mg/kg, route oral. Conditions: in vivo. A digest of the protocol:
as §3

Data set [17] is described as follows: Metabolic stability in mouse liver microsomes assessed as compound remaining at 2 uM after 1 hr by LC-MS/MS analysis. Type of data set: ADME, Microsome. Conditions: read-out: Stability. A digest of the protocol: (§4)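 2 μM compound incubated with mouse or human liver microsomes plus excess NADPH at 37 °C in a shaking water bath for 0 and 60 min (n = 6). Quenched with 2 volumes acetonitrile, centrifuged, supernatant diluted 1:1 with water, analysed by LC−MS/MS as % remaining. Propranolol control.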

Data set [18] in a line: Metabolic stability in human liver microsomes assessed as compound remaining at 2 uM after 1 hr by LC-MS/MS analysis. Type of data set: ADME, Microsome. Conditions: read-out: Stability. In outline: as §4
The nature of data set [19]: Permeability of the compound after 5 hrs by PAMPA. Type of data set: ADME. Conditions: read-out: permeability. In outline: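 Precoated PAMPA plate warmed to room temperature. Donor: 25 μM compound in 5% DMSO/PBS; acceptor: 5% DMSO/PBS. Incubated 5 h at 25 °C in water bath. Donor and acceptor samples quantified by LC−MS/MS against calibration standards; mass retention also determined. Propranolol control.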

Data set [20] deals with Mus musculus. In words: Antidiabetic activity in streptozotocin-induced C57BL/6J mouse diabetic neuropathy model assessed as effect on weight loss at 1 to 10 mg/kg/day, po administered 6 days per week for 4 weeks. Type of data set: functional, organism-based. In outline:
as §2

Data set [21] deals with Mus musculus. In words: Neuroprotective activity in streptozotocin-induced C57BL/6J mouse diabetic neuropathy model assessed as prevention of motor neuron conduction velocity slowing at 1 to 10 mg/kg/day, po administered 6 days per week for 4 weeks. Type of data set: functional, organism-based. In outline: as §2
The subject of data set [22] is DRG neuron. In words: Neuroprotective activity in Sprague-Dawley rat DRG neurons assessed as enhancement of neurite outgrowth at 0.01 uM after 24 hrs by confocal microscopic analysis. Type of data set: functional. A digest of the protocol: as §1
For data set [23], the system named is Mus musculus. In words: Antidiabetic activity in streptozotocin-induced C57BL/6J mouse diabetic neuropathy model assessed as effect on hyperglycemia at 1 to 10 mg/kg/day, po administered 6 days per week for 4 weeks. Type of data set: functional, organism-based. In outline:
as §2

For the molecule `Cc1ccccc1OCC(O)CO` (racemic), the result with DRG neuron [1] was Active.
On the same count and under the same terms, to `COc1ccccc1OC[C@@H](O)CF` belongs “inactive”.
As to `COc1ccccc1NCC(O)CO` (racemic), in the data set on DRG neuron [2], the outcome was inactive.
For the molecule `COc1ccccc1OCC(O)CO` (racemic) [GUAIFENESIN], the result with Mus musculus [3], with DRG neuron [12] and in the data set with DRG neuron [14] was Active. Also, the Tmax in data set [4] and in data set [6] was 4.98 min each time. In addition, the Cmax in [5] came out at 5.28 µM; in [16] it was 5.27 µM. For the same molecule, the Activity entry was “Non-toxic” in the data set with Mus musculus [7], 27.1 g in the data set with Mus musculus [9] and 35.1 meter/s in the data set with Mus musculus [10]. In addition, the outcome in the data set on Mus musculus [8] and in the data set on Mus musculus [11] was inactive. The results for the AUC(0-t) in data set [13] and in [15] were 2.73 µM·h and 1.91 µM·h, respectively.
`COc1ccccc1OC[C@@H](O)CO`: the outcome with DRG neuron [1] was inactive. Further, the figures for the remaining at 1 h, 2 µM in [17] and in data set [18] were 92.9% and 94.8%, respectively. In data set [19], the Papp at 5 h worked out at 8.2 ×10⁻⁶ cm/s.
With `COc1ccccc1OC[C@H](O)CO`, the figures for the remaining at 1 h, 2 µM in [17] and in [18] were 92.4% and 97.4%, respectively. The Tmax in [4] and in data set [6] was 10 min throughout. Besides, the outcome with Mus musculus [20] and in the data set with Mus musculus [23] was inactive. In addition, the outcome in the data set with Mus musculus [21] and with DRG neuron [22] was Active. Besides, the values for the Cmax in [5] and in data set [16] were 0.44 µM and 0.741 µM, respectively. Moreover, the Papp at 5 h in data set [19] worked out at 6.3 ×10⁻⁶ cm/s. The figures for the AUC(0-t) in [13] and in data set [15] were 0.737 µM·h and 0.746 µM·h, respectively.
Turning to `CCc1ccccc1OCC(O)CO` (stereo not given), in the data set with DRG neuron [1], the result was inactive.
